From ChEMBL document CHEMBL3856275, “Discovery of Second Generation Reversible Covalent DPP1 Inhibitors Leading to an Oxazepane Amidoacetonitrile Based Clinical Candidate (AZD7986)” (J Med Chem, 2016) come the findings set out here.

In brackets after ≈: the same amount, converted by molar mass. Where only a bound is given, the exact number is not on record here.

Series [1] can be described thus: Clearance in Beagle dog at 1 mg/kg, iv and 2 mg/kg, po. The conditions noted are these: in vivo. In kind it is ADME, organism-based, Canis lupus familiaris.
Another series deals with T1, Cathepsin G (Homo sapiens, UniProt P08311).
T1 sequence (P08311 whole entry): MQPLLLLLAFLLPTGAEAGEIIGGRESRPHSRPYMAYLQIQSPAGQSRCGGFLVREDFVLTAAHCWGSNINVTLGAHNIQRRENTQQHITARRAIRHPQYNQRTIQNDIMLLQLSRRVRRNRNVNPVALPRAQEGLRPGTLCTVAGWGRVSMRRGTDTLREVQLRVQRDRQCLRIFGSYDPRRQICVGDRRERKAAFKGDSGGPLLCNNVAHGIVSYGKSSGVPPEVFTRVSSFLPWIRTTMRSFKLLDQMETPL
In words: Inhibition of human recombinant cathepsin G.

A further series concerns the target Cathepsin Z (Homo sapiens, UniProt Q9UBR2). In words: Inhibition of human recombinant cathepsin Z.
Series [2] is described as follows: Intrinsic clearance in dog hepatocytes assessed per 10^6 cells at 1 uM after 10 to 90 mins by LC-MS/MS method. The class given is ADME, cell-based, Canis lupus familiaris, Hepatocyte.
A further series can be described thus: physchem. The settings on record: phosphate buffered saline, pH 7.4.
The target of a further series is T2, Cathepsin K (Homo sapiens, UniProt P43235).
T2 sequence (P43235 whole entry): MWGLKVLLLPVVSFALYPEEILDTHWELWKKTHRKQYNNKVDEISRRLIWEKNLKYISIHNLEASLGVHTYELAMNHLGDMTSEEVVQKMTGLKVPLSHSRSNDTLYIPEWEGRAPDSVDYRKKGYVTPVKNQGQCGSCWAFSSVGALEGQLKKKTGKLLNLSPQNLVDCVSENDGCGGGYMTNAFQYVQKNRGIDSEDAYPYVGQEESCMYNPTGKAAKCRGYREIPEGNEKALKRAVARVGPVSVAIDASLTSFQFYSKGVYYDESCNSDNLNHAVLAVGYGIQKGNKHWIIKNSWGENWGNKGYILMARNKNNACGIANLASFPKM
In words: Inhibition of human recombinant cathepsin K.

For series [3], the target named is Dipeptidyl peptidase 1 (Homo sapiens, UniProt P53634).
A short description of series [4]: Intrinsic clearance in rat hepatocytes at 1 uM after 5 to 120 mins by LC-MS/MS method. The class given is ADME, cell-based, Hepatocyte. In outline: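 Hepatocyte intrinsic clearance for rat and dog, given in µL/min/10^6 cells.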
A further series deals with Cathepsin B (Homo sapiens, UniProt P07858). The series can be described thus: Inhibition of human recombinant cathepsin B.
The target in another series is Procathepsin L (Homo sapiens, UniProt P07711). The series can be described thus: Inhibition of human recombinant cathepsin L.
Series [5] is described as follows: Protein binding in rat plasma at 10 uM after 6 hrs by LC-MS/MS method. In kind it is ADME, cell-free. The conditions noted are these: read-out: PPB (converted).
The target in series [6] is T3, Dipeptidyl peptidase 1 (Mus musculus, UniProt P97821).
T3 sequence (P97821 whole entry): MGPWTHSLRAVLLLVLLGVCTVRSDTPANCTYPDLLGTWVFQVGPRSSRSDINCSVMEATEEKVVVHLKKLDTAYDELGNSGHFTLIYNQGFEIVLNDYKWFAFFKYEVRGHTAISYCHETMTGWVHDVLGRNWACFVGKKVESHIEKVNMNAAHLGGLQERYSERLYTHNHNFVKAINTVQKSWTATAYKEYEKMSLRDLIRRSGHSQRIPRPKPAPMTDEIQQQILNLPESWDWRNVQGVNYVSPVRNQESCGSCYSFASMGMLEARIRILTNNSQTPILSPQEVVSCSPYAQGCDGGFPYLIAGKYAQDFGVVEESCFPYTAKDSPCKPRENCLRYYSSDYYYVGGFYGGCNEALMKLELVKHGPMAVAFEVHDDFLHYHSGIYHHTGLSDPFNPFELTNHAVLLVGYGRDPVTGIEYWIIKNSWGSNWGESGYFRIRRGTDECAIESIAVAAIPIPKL
In words: Inhibition of mouse DPP1 using Gly-Arg-AMC as substrate preincubated for 30 mins followed by substrate addition by fluorometric assay. Put shortly: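 Recombinant mouse DPP1 enzyme, tested under the same conditions as the human assay. Fluorometric assay in piperazine-based buffer.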

Series [7] is described as follows: Apparent permeability across basolateral to apical side in human Caco2 cells at 10 uM after 2 hrs by LC-MS/MS method. The settings on record: Caco-2. In kind it is ADME, cell-based. In outline: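 Caco-2 bidirectional permeability run as P_app, given in cm/s x 10^-6.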
Series [8] in a line: Half life in Beagle dog at 1 mg/kg, iv and 2 mg/kg, po. The class given is ADME, organism-based, Canis lupus familiaris. The conditions noted are these: in vivo.
Series [9] is described as follows: Volume of distribution at steady state in Beagle dog at 1 mg/kg, iv and 2 mg/kg, po. In kind it is ADME, organism-based, Canis lupus familiaris. The conditions noted are these: in vivo, read-out: Vdss.
The nature of series [10]: Oral bioavailability in Sprague-Dawley rat at 3 mg/kg. In kind it is ADME, organism-based. The conditions noted are these: in vivo.
Series [11] is described as follows: Intrinsic clearance in rat hepatocytes assessed per 10^6 cells at 1 uM after 10 to 90 mins by LC-MS/MS method. In kind it is ADME, cell-based, Hepatocyte.
In series [12] the target is Voltage-gated inwardly rectifying potassium channel KCNH2 (Homo sapiens, UniProt Q12809).
Series [13] in a line: Intrinsic clearance in human hepatocytes assessed per 10^6 cells at 1 uM after 10 to 90 mins by LC-MS/MS method. The class given is ADME, cell-based, Hepatocyte.

Sequence of Cathepsin Z (Q9UBR2 whole entry): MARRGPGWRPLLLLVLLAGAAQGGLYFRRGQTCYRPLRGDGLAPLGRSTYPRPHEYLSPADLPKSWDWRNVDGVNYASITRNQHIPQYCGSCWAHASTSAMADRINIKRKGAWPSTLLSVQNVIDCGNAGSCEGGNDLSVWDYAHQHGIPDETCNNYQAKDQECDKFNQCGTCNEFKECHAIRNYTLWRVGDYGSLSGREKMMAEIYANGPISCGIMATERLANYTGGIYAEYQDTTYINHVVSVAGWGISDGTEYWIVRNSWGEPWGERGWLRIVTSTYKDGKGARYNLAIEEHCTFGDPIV
Sequence of Procathepsin L (P07711 whole entry): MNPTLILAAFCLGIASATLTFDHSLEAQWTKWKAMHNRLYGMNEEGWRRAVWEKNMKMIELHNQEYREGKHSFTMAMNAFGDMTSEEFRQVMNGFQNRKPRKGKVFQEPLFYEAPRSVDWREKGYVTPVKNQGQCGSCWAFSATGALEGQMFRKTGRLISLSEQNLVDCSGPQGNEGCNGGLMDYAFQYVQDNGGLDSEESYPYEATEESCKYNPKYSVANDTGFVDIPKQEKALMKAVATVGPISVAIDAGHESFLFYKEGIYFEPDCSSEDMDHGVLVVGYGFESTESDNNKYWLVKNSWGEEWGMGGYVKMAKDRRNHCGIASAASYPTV
Sequence of Voltage-gated inwardly rectifying potassium channel KCNH2 (Q12809 whole entry): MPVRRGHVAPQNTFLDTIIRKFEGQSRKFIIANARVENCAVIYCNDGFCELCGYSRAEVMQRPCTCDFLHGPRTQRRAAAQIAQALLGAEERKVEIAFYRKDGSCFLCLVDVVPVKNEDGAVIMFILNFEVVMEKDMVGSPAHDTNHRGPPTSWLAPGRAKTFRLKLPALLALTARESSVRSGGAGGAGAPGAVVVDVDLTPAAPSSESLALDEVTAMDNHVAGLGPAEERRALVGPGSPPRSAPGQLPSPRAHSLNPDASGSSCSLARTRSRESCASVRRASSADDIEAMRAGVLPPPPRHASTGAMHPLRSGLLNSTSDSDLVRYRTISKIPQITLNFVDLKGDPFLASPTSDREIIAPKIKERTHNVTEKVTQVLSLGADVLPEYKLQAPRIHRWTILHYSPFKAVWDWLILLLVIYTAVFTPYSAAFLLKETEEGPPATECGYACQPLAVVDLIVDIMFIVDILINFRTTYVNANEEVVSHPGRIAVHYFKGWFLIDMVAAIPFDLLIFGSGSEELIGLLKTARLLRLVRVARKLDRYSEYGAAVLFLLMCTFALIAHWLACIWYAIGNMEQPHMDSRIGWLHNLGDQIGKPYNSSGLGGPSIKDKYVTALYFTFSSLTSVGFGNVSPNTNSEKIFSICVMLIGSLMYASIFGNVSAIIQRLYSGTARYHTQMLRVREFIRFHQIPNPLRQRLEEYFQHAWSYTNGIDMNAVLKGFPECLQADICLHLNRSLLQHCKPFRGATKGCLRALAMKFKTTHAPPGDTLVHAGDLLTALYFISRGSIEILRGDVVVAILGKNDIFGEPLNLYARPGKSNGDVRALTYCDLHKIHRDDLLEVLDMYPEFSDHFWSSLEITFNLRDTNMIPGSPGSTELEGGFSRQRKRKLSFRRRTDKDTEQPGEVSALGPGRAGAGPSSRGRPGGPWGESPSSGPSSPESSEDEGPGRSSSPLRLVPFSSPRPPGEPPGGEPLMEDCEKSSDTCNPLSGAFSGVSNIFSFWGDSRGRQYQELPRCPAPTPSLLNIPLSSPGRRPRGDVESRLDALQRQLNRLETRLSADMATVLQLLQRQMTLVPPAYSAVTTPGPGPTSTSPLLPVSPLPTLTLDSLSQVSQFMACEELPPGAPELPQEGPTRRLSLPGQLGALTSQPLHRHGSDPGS
Sequence of Dipeptidyl peptidase 1 (Homo sapiens, UniProt P53634) (P53634 25-134 limits assumed): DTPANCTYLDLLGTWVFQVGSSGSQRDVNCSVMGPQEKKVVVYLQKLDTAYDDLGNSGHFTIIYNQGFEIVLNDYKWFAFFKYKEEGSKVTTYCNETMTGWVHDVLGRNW
Sequence of Dipeptidyl peptidase 1 (Homo sapiens, UniProt P53634) (P53634 231-394 limits assumed): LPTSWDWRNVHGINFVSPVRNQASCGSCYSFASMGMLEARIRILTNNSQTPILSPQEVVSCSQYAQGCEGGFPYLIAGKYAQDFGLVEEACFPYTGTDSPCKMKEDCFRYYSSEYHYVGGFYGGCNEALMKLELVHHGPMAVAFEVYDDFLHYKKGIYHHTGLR
Sequence of Dipeptidyl peptidase 1 (Homo sapiens, UniProt P53634) (P53634 395-463 limits assumed): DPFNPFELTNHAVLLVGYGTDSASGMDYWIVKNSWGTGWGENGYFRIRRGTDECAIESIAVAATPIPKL

As for `Cn1c(=O)oc2ccc(-c3ccc(C[C@@H](C#N)NC(=O)[C@@H]4CNCCCO4)cc3)cc21` [BRENSOCATIB], in series [1], the clearance came to 8 mL/min/kg. The IC50 was more than 20 µM at Cathepsin G; more than 20 µM at Cathepsin Z; more than 20 µM at Cathepsin K; more than 20 µM at Cathepsin B; more than 20 µM on Procathepsin L; 0.0251 µM at Dipeptidyl peptidase 1 [6]. In series [12], this molecule came in with an IC50 of more than 33 µM. Besides, the results for the CLH in series [2], in series [4] and in series [11] were less than 3.5 µL/min/10^6 cells, 1.9 µL/min/1e6 cells and less than 3.5 µL/min/10^6 cells, respectively. Besides, the solubility (kinetic) at 2 h in the series “physchem” was found to be 180 µM (≈ 75.7 µg/mL). In addition, at Dipeptidyl peptidase 1 [3], the T1/2 turned out to be 3 min. In addition, the fraction unbound at 6 h, 10 µM in [5] is 0.06. Besides, in series [7], the Papp B→A at 2 h, 10 µM worked out at 27 ×10⁻⁶ cm/s. In series [8], this molecule gave a half-life of 18 h. Also, the Vd in series [9] worked out at 11 L/kg. Also, in series [10], the bioavailability came to 30%. In series [13], this molecule had an intrinsic clearance (CLint) of less than 3.5 µL/min/10^6 cells.
